Our source for the Activity values is ChEMBL document CHEMBL1687818, “Mechanistic studies of the inactivation of TEM-1 and P99 by NXL104, a novel non-beta-lactam beta-lactamase inhibitor” (Antimicrob Agents Chemother, 2010).

Assay [1] can be described thus: Inhibition of beta-lactamase TEM-1 assessed as inactivation rate constant for longer incubation time yield of enzyme by spectrophotometry.
Assay [2] in a line: Inhibition of beta-lactamase TEM-1 assessed as inactivation rate constant by spectrophotometry. Summed up:
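Reporter-substrate method at 37°C: purified TEM-1 at 0.25 nM was added to 100 µM nitrocefin plus inhibitor at various concentrations, and hydrolysis was followed at 485 nm for 60 s. kobs was taken from the time courses, and K and k2 came from a plot of [I]/kobs against [I]. Means of at least two independent experiments.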

Molecules are shown by their SMILES.

With `C[C@]1(Cn2ccnn2)[C@H](C(=O)O)N2C(=O)C[C@H]2S1(=O)=O`, the Activity in assay [1] was determined as 0.02 s⁻¹.

For the compound `NC(=O)[C@@H]1CC[C@@H]2CN1C(=O)N2OS(=O)(=O)O` (relative stereo), the Activity in assay [2] was 0.11 s⁻¹.

On to `O=C(O)[C@H]1/C(=C/CO)O[C@@H]2CC(=O)N21`, for which, in assay [1], the Activity was 0.03 s⁻¹.
